# Reference: ChEMBL document CHEMBL4425103, “Diving into the Water: Inducible Binding Conformations for BRD4, TAF1(2), BRD9, and CECR2 Bromodomains” (J Med Chem, 2016)
# Columns and labels:
# Peregrin = target: T1, Peregrin (Homo sapiens, UniProt P55201); assay: Displacement of biotinylated JQ1 analog from recombinant His-tagged BRPF1 (unknown origin) incubated for 10 mins by TR-FRET assay
# T1 sequence (P55201 whole entry): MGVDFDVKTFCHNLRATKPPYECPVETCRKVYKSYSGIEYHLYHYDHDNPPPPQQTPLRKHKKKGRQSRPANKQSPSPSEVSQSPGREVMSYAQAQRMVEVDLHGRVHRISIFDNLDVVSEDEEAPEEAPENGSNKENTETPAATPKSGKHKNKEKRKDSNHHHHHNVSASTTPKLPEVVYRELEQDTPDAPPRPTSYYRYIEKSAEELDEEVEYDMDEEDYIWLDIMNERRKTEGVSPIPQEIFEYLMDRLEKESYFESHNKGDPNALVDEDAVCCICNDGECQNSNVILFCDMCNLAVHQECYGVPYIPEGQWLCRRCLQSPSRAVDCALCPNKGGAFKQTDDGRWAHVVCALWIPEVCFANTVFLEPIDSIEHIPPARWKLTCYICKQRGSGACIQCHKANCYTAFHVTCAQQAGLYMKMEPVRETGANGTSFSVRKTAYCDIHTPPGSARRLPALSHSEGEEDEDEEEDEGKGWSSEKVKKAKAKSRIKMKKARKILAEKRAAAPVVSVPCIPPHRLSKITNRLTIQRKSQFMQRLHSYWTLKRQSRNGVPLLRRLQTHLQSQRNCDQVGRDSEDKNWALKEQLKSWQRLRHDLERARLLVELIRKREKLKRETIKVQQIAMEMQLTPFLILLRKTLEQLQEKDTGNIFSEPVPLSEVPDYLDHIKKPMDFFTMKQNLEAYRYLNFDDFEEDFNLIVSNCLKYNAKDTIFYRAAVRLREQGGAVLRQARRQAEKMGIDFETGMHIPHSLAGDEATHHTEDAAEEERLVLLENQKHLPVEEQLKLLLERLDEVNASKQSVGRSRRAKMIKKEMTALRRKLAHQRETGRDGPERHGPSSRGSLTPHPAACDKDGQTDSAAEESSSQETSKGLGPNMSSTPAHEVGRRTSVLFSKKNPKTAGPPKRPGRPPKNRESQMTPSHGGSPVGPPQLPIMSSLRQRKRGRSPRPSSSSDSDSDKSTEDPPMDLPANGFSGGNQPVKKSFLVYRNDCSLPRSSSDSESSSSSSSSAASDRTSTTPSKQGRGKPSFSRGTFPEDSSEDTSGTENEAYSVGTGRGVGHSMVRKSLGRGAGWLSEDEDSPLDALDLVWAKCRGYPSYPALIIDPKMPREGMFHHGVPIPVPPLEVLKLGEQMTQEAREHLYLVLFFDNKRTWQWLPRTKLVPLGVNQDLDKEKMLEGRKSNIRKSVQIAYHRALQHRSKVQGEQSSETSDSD
# How it was run: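 Bromodomain, then biotinylated ligand, each added with 10 min incubation. Anti-His europium (0.2 nM) plus streptavidin-APC followed for 40 min. 10-point titrations in duplicate, at least 2 independent runs.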
# [1] = target: T2, Bromodomain-containing protein 4 (Homo sapiens, UniProt O60885); assay: Inhibition of recombinant His-tagged BRD4 bromodomain1 (unknown origin) using biotinylated ligand incubated for 10 mins by TR-FRET assay
# [2] = target: T2, Bromodomain-containing protein 4; assay: Inhibition of recombinant His-tagged BRD4 bromodomain2 (unknown origin) using biotinylated ligand incubated for 10 mins by TR-FRET assay
# CREB-binding protein = CREB-binding protein (Homo sapiens, UniProt Q92793); assay: Displacement of biotinylated JQ1 analog from recombinant His-tagged CBP (unknown origin) incubated for 10 mins by TR-FRET assay
# [3] = target: T3, Bromodomain-containing protein 9 (Homo sapiens, UniProt Q9H8M2); assay: Displacement of biotinylated JQ1 analog from recombinant His-tagged BRD9 (unknown origin) incubated for 10 mins by TR-FRET assay
# T3 sequence (Q9H8M2 whole entry): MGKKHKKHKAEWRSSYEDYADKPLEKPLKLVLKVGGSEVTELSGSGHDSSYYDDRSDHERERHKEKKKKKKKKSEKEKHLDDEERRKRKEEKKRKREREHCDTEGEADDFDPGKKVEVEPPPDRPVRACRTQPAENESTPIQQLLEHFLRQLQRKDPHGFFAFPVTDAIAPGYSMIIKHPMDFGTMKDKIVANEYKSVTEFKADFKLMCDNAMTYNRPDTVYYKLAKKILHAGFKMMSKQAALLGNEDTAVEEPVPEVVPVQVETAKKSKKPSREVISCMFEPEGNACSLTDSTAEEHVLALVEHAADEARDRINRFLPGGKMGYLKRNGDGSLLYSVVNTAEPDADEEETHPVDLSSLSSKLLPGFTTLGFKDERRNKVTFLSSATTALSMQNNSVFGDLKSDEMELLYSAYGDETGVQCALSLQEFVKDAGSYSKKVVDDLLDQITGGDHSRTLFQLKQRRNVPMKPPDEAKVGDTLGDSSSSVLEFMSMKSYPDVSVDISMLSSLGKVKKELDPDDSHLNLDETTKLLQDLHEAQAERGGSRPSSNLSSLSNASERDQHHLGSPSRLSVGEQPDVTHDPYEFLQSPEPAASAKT
# [4] = target: T4, Transcription initiation factor TFIID subunit 1 (Homo sapiens, UniProt P21675); assay: Inhibition of recombinant His-tagged TAF1 isoform-1 (unknown origin) using biotinylated ligand incubated for 10 mins by TR-FRET assay
# T4 sequence (P21675 whole entry, canonical isoform): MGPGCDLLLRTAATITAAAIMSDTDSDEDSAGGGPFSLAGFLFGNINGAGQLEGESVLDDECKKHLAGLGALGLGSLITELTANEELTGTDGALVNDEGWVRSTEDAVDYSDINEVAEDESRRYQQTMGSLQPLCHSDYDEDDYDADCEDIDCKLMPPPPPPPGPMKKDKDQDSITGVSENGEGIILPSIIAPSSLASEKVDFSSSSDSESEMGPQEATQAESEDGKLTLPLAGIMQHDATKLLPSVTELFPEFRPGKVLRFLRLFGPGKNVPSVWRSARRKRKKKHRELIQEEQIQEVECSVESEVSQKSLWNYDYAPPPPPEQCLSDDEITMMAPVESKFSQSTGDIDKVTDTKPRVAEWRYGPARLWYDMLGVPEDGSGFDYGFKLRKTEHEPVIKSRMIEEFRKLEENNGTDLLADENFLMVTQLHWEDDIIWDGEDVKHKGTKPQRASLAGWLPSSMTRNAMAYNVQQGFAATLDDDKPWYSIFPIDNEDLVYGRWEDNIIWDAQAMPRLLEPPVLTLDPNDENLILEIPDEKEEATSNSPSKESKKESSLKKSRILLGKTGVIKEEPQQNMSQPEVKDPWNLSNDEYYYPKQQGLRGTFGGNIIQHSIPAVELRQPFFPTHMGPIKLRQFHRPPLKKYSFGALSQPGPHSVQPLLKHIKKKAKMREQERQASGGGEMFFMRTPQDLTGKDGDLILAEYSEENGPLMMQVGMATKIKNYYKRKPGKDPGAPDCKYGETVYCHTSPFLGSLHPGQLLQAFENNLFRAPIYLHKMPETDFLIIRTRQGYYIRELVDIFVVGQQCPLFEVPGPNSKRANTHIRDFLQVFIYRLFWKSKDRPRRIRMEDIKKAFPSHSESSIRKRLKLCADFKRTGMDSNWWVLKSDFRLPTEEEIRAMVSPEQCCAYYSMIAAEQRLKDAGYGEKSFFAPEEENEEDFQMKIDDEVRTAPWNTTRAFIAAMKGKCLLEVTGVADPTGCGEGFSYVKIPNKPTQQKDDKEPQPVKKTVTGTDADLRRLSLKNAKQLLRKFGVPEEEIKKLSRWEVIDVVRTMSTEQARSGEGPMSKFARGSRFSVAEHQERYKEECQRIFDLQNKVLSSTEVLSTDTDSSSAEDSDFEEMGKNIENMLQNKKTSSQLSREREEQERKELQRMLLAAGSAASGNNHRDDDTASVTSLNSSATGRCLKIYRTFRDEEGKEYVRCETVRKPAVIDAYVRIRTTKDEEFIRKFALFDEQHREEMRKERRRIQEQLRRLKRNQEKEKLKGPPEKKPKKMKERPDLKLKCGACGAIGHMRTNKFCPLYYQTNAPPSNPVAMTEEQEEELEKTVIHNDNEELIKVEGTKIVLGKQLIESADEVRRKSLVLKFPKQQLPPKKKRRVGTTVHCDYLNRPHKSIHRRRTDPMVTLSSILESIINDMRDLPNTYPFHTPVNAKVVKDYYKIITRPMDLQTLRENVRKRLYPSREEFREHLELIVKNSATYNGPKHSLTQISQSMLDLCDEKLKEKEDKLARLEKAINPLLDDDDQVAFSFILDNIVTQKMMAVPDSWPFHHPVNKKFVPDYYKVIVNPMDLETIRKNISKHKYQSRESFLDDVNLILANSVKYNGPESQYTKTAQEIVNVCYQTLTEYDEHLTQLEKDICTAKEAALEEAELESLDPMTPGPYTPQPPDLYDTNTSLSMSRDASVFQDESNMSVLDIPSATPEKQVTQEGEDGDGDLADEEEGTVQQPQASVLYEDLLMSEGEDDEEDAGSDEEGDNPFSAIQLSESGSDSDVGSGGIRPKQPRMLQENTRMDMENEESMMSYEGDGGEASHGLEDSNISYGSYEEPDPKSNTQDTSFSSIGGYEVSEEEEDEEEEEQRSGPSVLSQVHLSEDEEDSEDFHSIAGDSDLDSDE
# [5] = target: T4, Transcription initiation factor TFIID subunit 1; assay: Inhibition of recombinant His-tagged TAF1 isoform-2 (unknown origin) using biotinylated ligand incubated for 10 mins by TR-FRET assay
# [6] = target: Chromatin remodeling regulator CECR2 (Homo sapiens, UniProt Q9BXF3); assay: Inhibition of recombinant His-tagged CECR2 (unknown origin) using biotinylated ligand incubated for 10 mins by TR-FRET assay
# Sequence of Chromatin remodeling regulator CECR2 (Q9BXF3 whole entry): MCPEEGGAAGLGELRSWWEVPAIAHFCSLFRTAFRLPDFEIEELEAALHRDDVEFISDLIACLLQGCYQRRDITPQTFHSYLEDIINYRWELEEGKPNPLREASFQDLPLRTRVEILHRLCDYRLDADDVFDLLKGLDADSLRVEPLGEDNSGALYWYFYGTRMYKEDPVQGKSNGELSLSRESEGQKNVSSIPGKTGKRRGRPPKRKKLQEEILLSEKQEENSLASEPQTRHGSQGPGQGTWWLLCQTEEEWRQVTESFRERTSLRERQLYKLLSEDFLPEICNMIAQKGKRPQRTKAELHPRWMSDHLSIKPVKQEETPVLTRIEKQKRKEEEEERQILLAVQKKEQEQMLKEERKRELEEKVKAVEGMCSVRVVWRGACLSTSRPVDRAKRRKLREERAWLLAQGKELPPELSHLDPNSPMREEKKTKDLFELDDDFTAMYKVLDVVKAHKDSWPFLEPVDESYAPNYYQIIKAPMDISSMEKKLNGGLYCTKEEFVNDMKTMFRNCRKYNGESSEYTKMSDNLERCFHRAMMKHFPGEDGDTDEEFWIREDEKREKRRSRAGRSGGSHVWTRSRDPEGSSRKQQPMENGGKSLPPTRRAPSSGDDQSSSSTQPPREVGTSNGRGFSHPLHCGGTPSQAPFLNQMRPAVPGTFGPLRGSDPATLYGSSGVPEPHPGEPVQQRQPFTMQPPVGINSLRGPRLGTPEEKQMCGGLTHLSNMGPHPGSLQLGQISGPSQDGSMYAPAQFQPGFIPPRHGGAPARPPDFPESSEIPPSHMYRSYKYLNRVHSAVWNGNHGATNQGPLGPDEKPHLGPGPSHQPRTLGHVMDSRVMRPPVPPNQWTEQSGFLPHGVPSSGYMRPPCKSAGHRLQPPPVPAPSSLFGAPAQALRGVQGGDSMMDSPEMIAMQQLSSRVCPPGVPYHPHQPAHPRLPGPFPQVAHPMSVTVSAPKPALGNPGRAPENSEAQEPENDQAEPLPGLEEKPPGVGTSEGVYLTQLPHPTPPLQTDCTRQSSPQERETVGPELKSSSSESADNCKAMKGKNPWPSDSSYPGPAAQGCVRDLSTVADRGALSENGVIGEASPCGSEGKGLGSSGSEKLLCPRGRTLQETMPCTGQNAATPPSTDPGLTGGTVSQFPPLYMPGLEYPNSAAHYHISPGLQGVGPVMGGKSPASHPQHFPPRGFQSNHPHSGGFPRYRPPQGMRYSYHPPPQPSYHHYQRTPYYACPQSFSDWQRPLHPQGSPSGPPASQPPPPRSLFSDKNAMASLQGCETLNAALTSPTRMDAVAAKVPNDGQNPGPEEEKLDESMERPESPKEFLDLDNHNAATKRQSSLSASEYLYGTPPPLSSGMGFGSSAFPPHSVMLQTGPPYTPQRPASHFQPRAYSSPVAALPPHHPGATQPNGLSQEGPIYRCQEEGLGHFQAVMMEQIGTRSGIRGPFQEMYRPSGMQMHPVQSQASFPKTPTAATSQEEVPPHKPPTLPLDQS
IC50 (Peregrin),IC50 [1],IC50 [2],IC50 (CREB-binding protein),IC50 [3],IC50 [4],IC50 [5],IC50 [6],Compound
> 20 µM,,,,,,,,C/C=C/Cn1cc(-c2cccc(C(=O)N(C)C)c2)c2cc[nH]c2c1=O
53.8 µM,18.4 µM,7.5 µM,11.8 µM,13.7 µM,38.9 µM,23.7 µM,42.8 µM,Cn1ccc2cc[nH]c2c1=O
> 20 µM,,,,,,,,C=CCCn1cc(-c2cccc(C(=O)N(C)C)c2)c2cc[nH]c2c1=O
